According to ChEMBL document CHEMBL1154688, “Selective Kv1.5 blockers: development of (R)-1-(methylsulfonylamino)-3-[2-(4-methoxyphenyl)ethyl]-4-(4-methoxyphenyl)-2-imidazolidinone (KVI-020/WYE-160020) as a potential treatment for atrial arrhythmia” (J Med Chem, 2009):
pIC50: −log10 of the molar value. Values after ≈ are worked out from the molar mass of the structure shown.

Legend:
[1] = target: Potassium voltage-gated channel subfamily A member 5 (Homo sapiens, UniProt P22460); assay: Inhibition of human Kv1.5 expressed in CHO cells by patch-clamp technique; assay type: cell-based
Sequence of Potassium voltage-gated channel subfamily A member 5 (P22460 whole entry): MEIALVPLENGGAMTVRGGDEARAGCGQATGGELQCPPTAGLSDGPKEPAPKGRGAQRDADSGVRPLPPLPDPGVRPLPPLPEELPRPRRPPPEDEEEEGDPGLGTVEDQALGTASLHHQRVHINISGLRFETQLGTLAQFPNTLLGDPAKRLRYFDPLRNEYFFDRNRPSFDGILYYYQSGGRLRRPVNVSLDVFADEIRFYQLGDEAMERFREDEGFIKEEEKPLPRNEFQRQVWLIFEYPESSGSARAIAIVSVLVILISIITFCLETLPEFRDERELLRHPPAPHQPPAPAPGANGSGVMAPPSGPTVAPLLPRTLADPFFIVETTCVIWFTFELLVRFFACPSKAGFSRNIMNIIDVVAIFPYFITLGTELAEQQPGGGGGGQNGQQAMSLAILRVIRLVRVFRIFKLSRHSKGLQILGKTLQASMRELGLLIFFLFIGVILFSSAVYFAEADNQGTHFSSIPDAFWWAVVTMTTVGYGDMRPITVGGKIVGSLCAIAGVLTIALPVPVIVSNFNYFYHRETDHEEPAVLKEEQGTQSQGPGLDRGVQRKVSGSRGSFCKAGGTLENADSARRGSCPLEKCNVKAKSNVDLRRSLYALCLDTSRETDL
Method in brief: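 Human Kv1.5 stably expressed in CHO cells. IC50 was determined by automated patch clamp on the IonWorks platform.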

[2] = target: Voltage-gated inwardly rectifying potassium channel KCNH2 (Homo sapiens, UniProt Q12809); assay: Inhibition of human ERG by patch-clamp technique
Sequence of Voltage-gated inwardly rectifying potassium channel KCNH2 (Q12809 whole entry): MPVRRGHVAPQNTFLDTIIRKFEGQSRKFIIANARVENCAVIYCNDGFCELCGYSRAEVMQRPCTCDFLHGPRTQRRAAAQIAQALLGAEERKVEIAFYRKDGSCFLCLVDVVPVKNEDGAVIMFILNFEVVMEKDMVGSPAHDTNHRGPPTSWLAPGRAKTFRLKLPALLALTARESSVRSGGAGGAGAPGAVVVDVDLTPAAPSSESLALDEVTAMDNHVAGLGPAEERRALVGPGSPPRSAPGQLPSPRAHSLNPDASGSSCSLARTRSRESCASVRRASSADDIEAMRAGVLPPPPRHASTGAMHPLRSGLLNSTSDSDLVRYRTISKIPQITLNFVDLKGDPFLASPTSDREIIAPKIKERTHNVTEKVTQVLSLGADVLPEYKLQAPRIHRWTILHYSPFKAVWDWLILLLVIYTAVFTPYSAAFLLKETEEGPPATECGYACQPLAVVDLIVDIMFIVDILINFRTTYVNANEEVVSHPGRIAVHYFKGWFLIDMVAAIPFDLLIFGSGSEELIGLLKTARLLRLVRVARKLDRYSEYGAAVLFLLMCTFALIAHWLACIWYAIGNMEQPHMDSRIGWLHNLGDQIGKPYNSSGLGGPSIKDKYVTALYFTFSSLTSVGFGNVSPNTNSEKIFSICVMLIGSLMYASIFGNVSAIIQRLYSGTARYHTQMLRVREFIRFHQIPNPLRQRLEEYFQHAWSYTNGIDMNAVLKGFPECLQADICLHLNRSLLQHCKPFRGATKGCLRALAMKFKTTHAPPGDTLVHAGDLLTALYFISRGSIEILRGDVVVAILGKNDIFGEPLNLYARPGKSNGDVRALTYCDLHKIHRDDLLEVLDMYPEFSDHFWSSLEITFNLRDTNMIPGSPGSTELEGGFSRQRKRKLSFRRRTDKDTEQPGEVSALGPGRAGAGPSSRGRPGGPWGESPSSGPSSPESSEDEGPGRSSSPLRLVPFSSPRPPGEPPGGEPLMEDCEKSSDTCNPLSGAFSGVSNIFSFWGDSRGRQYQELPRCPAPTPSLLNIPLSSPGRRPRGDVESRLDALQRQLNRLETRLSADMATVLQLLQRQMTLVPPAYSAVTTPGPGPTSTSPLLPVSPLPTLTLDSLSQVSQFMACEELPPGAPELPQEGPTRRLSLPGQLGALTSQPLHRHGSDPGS

[3] = Aqueous solubility at pH 7.4 by direct UV method; assay type: physicochemical; details: aqueous medium
Method in brief: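 Solubility measured in pH 7.4 buffer with direct UV read-out.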

[4] = Metabolic stability in human liver microsomes assessed as half life; assay type: ADME, Microsome
Method in brief: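 Test compound at 1 μM incubated with 1 mg/mL male beagle dog or male human liver microsomal protein. Half-life was determined from compound loss.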

[5] = target: CYP3A4 (Homo sapiens, UniProt P08684); assay: Inhibition of CYP3A4 at 3 uM by fluorescent method; assay type: ADME
Sequence of CYP3A4 (P08684 whole entry): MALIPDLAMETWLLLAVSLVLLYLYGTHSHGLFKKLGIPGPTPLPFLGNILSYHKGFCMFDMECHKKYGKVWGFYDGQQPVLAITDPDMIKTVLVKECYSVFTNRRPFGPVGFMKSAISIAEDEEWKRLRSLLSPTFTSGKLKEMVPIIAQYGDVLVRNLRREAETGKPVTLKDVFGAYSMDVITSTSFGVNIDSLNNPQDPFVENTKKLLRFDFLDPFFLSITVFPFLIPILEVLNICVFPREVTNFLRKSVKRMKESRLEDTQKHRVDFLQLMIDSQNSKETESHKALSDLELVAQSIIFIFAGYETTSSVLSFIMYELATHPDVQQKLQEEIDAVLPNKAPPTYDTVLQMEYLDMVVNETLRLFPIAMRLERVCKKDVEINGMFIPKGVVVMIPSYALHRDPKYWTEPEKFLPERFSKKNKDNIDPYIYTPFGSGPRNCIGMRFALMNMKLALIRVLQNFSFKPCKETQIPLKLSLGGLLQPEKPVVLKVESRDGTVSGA
Method in brief: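 CYP3A4 inhibition measured by a fluorescent method.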

Structure (SMILES) | pIC50 [1] | pIC50 [2] | solubility [3] [mg/mL] | half-life [4] [min] | inhibition at 3 µM [5] [%]
COc1ccc(CCN2C(=O)N(NS(C)(=O)=O)CC2c2ccc(C)c(C)c2)cc1 (centres undefined) | 6.21 | 4.80 | 0.017 (≈ 40.7 µM) | 13 | 77
CCOc1ccc(CCN2C(=O)N(NS(C)(=O)=O)C[C@@H]2c2ccc(OC)cc2)cc1 | 6.11 |  | 0.043 (≈ 99.2 µM) | 17 | 4
COc1ccc(CCCN2C(=O)N(NS(C)(=O)=O)C[C@H]2c2ccc(OC)cc2)cc1 | 6.25 | 4.84 | 0.015 (≈ 34.6 µM) | 12 | 50
COc1ccc(CCN2C(=O)N(NS(C)(=O)=O)CC2c2ccc(OC(C)C)cc2)cc1 (centres undefined) | 6.62 | 4.77 | 0.026 (≈ 58.1 µM) | 30 | 53
